Laboratory results: publication PMC4502742 (Autophagy, 2015)
Non-standard residues stand in square brackets, D forms with d. No end group written: not given here. pS = N[C@@H](COP(=O)(O)O)C(=O)O

Legend:
MRL/lpr lupus-prone mice = details: cited from earlier work
CTSD = CTSD protein in purified B cells of treated mice, western immunoblotting; assay type: in vivo; details: MRL/lpr mice, 100 μg P140/mouse/injection once or 6 times at daily intervals; Fig. 5F
In short: (§1)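 MRL/lpr mice (10–13 wk old, 3 per group) received 100 μg test peptide per injection. Dosing was either once, with cells taken 5 d later, or 6 times at daily intervals, with cells taken 1 d after the last injection. Purified B cells were immunoblotted and band intensity was expressed relative to β-ACTA. Ratios were normalized to untreated MRL/lpr mice and given as mean of 3 mice + SD; at least 2 independent experiments.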

[1] = Stability in matrices of isolated lysosomes; assay type: in vitro ADME; details: pH 4.2, 5.3, 7.2
In short: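 Peptide stability was tested in artificial lysosomal fluid at pH 4.2, 5.3 and 7.2. The fluid was supplemented with CTSD plus CTSL or with matrix extracted from isolated lysosomes. Samples were analysed by analytical RP-HPLC at 220 nm using water + 0.1% TFA and acetonitrile + 0.08% TFA eluents. Degradation was judged from the remaining intact-peptide peak area at several time intervals.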

[2] = system: major histocompatibility complex class II (MHCII) molecules; details: cited from earlier work
[3] = system: lysosomes isolated from mouse liver; test: CMA in vitro: GAPDH binding and uptake by isolated lysosomes; assay type: biochemical
[4] = system: chaperone-mediated autophagy (CMA) in NIH3T3 cells; test: CMA activity, KFERQ-PA-mCherry1 reporter; assay type: cell-based, mouse; details: NIH3T3, serum-free medium, 10 and 30 μM peptide, 12 h; N > 50 cells; Fig. 4
In short: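 NIH3T3 cells stably expressing the photoactivable KFERQ-PA-mCherry1 reporter were photoactivated, then kept in serum-free medium to maximally activate CMA, with or without 10 or 30 μM test peptide for 12 h. Scrambled and unphosphorylated peptides served as controls. Nuclei were stained with DAPI. Fluorescent puncta per cell were counted in at least 50 cells. Results are mean + SEM; Student t test.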

LAMP2A = test: Lamp2a mRNA in purified B cells, qRT-PCR; assay type: in vivo, mouse; details: B cells of MRL/lpr mice; Fig. S13
lupus patients = details: phase II clinical trials; cited from earlier work
[5] = system: HSPA8/HSC70/HSP73 chaperone; details: cited from earlier work
LAMP1 = LAMP1 protein in purified B cells of treated mice, western immunoblotting; assay type: in vivo; details: MRL/lpr mice, 100 μg P140/mouse/injection once or 6 times at daily intervals; Fig. 5F
In short: as §1

HSPA8 = HSPA8 (Bos taurus, UniProt P19120); test: HSPA8 ATPase activity; assay type: biochemical; details: HSPA8 500 nM without HSP40; 100 μM ATP; 3 h at 37°C; luminescence; 3 independent experiments; Fig. 1D
Chain of HSPA8 (P19120 whole entry): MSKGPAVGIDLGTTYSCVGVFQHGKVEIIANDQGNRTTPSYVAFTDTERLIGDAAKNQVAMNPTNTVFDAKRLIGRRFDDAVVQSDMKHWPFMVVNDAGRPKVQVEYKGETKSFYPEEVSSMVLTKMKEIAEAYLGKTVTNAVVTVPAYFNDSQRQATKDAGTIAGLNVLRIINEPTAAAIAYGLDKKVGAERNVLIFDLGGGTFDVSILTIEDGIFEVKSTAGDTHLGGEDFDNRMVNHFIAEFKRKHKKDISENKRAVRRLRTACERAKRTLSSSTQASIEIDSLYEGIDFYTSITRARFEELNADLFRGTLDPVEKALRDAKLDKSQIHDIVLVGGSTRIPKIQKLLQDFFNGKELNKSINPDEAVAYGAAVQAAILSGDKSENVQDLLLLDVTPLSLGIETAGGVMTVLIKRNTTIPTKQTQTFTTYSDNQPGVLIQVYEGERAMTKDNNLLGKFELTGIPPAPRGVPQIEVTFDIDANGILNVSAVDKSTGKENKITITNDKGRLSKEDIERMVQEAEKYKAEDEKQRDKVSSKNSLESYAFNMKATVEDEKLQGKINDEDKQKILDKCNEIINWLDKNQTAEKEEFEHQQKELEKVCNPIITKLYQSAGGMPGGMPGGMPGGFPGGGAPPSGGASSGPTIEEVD

[6] = system: B cells from MRL/lpr mice; test: Internalization and colocalization in purified B cells, confocal microscopy; assay type: cell-based, mouse; details: PBS-2% FCS
[7] = system: chaperone-mediated autophagy (CMA) in NIH3T3 cells; test: CMA activity, KFERQ-PS-Dendra reporter, high-content microscopy; assay type: cell-based, mouse; details: 6 P140 concentrations, serum, starvation, paraquat 50 μM, > 700 cells, compared to an inactive P140 analog, Fig. S9
MRL/lpr mice splenocytes = test: Intracellular localization in splenocytes after iv administration; assay type: in vivo, mouse; details: 1 h after iv administration; Fig. S5
In short: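 MRL/lpr mice (10–12 wk old) received 100 μg Alexa Fluor 488-labeled peptide intravenously. Splenocytes taken 1 h after injection were incubated for 30 min at 37°C in complete RPMI with 100 nM LysoTracker Red DND-99 or 500 nM MitoTracker Deep Red FM. After washing in the same medium, they were imaged immediately by confocal microscopy.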

[8] = system: CTSD/cathepsin D and CTSL/cathepsin L; test: Stability in artificial lysosomal fluid; assay type: in vitro ADME
[9] = target: HSPA8 N-terminal fragment 1-386 (nucleotide binding domain) (human, UniProt P11142 1-386); test: ELISA
Chain of HSPA8 N-terminal fragment 1-386 (nucleotide binding domain) (P11142 1-386): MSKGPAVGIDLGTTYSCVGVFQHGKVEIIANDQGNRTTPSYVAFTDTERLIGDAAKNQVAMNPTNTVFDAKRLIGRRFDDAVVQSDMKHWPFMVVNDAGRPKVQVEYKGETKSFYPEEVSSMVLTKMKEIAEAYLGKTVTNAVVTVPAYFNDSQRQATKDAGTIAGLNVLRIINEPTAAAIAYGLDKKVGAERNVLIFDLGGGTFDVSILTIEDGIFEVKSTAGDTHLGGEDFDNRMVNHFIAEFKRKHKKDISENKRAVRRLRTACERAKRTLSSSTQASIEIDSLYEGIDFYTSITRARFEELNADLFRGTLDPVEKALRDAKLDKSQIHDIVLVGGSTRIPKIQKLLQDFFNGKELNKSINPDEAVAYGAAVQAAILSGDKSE

[10] = administered intravenously to MRL/lpr mice

Molecule: RIHMVYSKRpSGKPRGYAFIEY [P140]
- protective effect in lupus-prone mice (MRL/lpr lupus-prone mice; MRL/lpr mice): displays protective properties
- MHCII expression (MRL/lpr lupus-prone mice; MRL/lpr mice, earlier work): decreases MHCII overexpression
- signs of systemic autoimmunity (proteinuria, vasculitis, dermatitis, anti-DNA antibody production) (MRL/lpr lupus-prone mice; MRL/lpr mice, earlier work): attenuates biological and clinical signs of systemic autoimmunity
- HSPA8 expression (MRL/lpr lupus-prone mice; [10]): decreases the HSPA8 overexpression observed in this murine strain
- autophagy markers SQSTM1/p62 and LC3-II (MRL/lpr lupus-prone mice; [10]): increases the accumulation of the autophagy markers SQSTM1/p62 (sequestosome 1) and LC3-II
- CTSD expression in purified B cells (CTSD): highly significant reduction
- stability over pH in CMA+ lysosomal extracts [1]: remains stable on a large range of pH
- binding to MHCII molecules [2]: binds both the HSPA8/HSC70/HSP73 chaperone and major histocompatibility complex class II (MHCII) molecules
- GAPDH associated with lysosomes, exogenous HSPA8 added ([3]; as above with exogenous HSPA8 in the incubation media, Fig. S10B): not even when exogenous HSPA8 was added
- uptake of GAPDH by lysosomes ([3]; difference of GAPDH with and without protease inhibitors, Fig. S10C, D): did not significantly modify binding or uptake of GAPDH by CMA
- GAPDH associated with lysosomes ([3]; lysosomes 75 μg protein pretreated with protease inhibitors, GAPDH 25 μg, 20 min at 37°C, pH 7.3, increasing peptide concentrations, immunoblot, Fig. S10A): did not modify the amount of GAPDH recovered in lysosomes
- binding of GAPDH to lysosomes ([3]; lysosomes without protease inhibitors, Fig. S10C, D): did not significantly modify binding or uptake of GAPDH by CMA
- CMA activity, average number of fluorescent puncta per cell [4]: clearly diminished the average number of puncta per cell in a dose-dependent manner
- Lamp2a mRNA level (LAMP2A): lack of change at the mRNA level
- protective effect in lupus patients (lupus patients): displays protective properties
- binding to HSPA8 [5]: readily binds to HSPA8
- LAMP1 expression in purified B cells (LAMP1): A similar trend was observed for LAMP1 expression
- endogenous HSPA8 ATPase activity (HSPA8): effectively increase both the endogenous and HSP40-stimulated ATPase activities of HSPA8 in a peptide dose-dependent manner
- entry pathway into B lymphocytes ([6]; B lymphocytes from 12-wk-old MRL/lpr mice, Alexa Fluor 488-labeled peptide 10 μM, 30 min at 37°C, confocal, Fig. 2A): endocytosed by a clathrin-dependent mechanism
- CMA activity, average number of puncta per cell [7]: significantly diminish CMA activity in a peptide concentration-dependent manner
- localization by LysoTracker Red / MitoTracker Deep Red counterstaining (MRL/lpr mice splenocytes): accumulated into lysosomes
- time for which the phosphoryl moiety was preserved ([8]; ALF, pH 4.2, 37°C, LC-MS, Fig. S8): about 2 h
- dependence of stability on pH ([8]; pH 5.3 and 7.2 compared to 4.2, medium not given): more stable at higher pH (5.3 and 7.2 compared to 4.2)

Molecule: 131–151: unphosphorylated (nonprotective) peptide 131–151 of SNRNP70/U1–70K (RIHMVYSKRSGKPRGYAFIEY; UniProt P08621 131-151, looked up, fragment) [reference compound]
- CMA activity, average number of fluorescent puncta per cell [4]: did not observe any changes in CMA activity
- colocalization with early endosomal marker EEA1, ex vivo ([6]; 10 μM Alexa Fluor 488-labeled peptide, 15 min at 37°C, Fig. 3B, S6B, C): colocalization with EEA1 was hardly seen

Molecule: RIHMVYSKR[pS]GKPRGYAFIEY [P140 peptide (SNRNP70/U1-70K 131-151, phosphoserine 140)]
- binding result [9]: binds
